Experimental findings from ChEMBL document CHEMBL4033651, “Exploration of flexible phenylpropylurea scaffold as novel cardiac myosin activators for the treatment of systolic heart failure” (Eur J Med Chem, 2017) are described below.

Experiment [1] relates to Rattus norvegicus. The experiment is described as follows: Effect on hemodynamic parameters in Sprague-Dawley rat heart assessed as end-systolic pressure at 128 ug/kg/min (reference value: 87.48 mmHg). The format is functional.
Experiment [2] concerns Rattus norvegicus. The experiment is described as follows: Effect on hemodynamic parameters in Sprague-Dawley rat heart assessed as end-diastolic pressure at 32 ug/kg/min (reference value: 9.64 mmHg). The format is functional.
For a further experiment, the species on record is Oryctolagus cuniculus. The experiment is described as follows: Activation of actin-stimulated rabbit psoas skeletal muscle myosin S1 fragment ATPase activity at 100 uM after 10 mins by spectrophotometric analysis. The gist of the method: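 Rabbit skeletal S1 myosin with actin thin filament complex at pCa 6.5, in 20 mM Tris HCl pH 7.5, 15 mM KCl, 6 mM MgCl2, 1 mM ATP. Compound at single 100 uM dose, 10 min at room temperature. Cytophos stop; phosphate read at 650 nm. % activity versus blank-corrected DMSO control.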

Experiment [3] concerns Rattus norvegicus. The experiment is described as follows: Effect on hemodynamic parameters in Sprague-Dawley rat heart assessed as heart rate at 32 ug/kg/min (reference value: 274 bpm). The format is functional.
Experiment [4] deals with Rattus norvegicus. The experiment is described as follows: Effect on hemodynamic parameters in Sprague-Dawley rat heart assessed as dPdT min at 8 ug/kg/min (reference value: -5462 to -4611 mmHg/s). The format is functional.
Experiment [5] concerns Rattus norvegicus. The experiment is described as follows: Effect on hemodynamic parameters in Sprague-Dawley rat heart assessed as heart rate at 128 ug/kg/min (reference value: 274 bpm). The format is functional.
In experiment [6] the test system is Rattus norvegicus. The experiment is described as follows: Effect on hemodynamic parameters in Sprague-Dawley rat heart assessed as heart rate at 64 ug/kg/min (reference value: 274 bpm). The format is functional.
The test system of experiment [7] is Rattus norvegicus. The experiment is described as follows: Positive inotropic activity in Sprague-Dawley rat heart assessed as left ventricular posterior wall thickness end diastole at 4 ug/kg/min for 3 mins by echocardiographic analysis (reference value: 0.88 to 1.54 mm). The format is functional. In outline: (§1)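 Male Sprague-Dawley rats, seven weeks old, anaesthetised with 1.5 % isoflurane given by nosecone. Compound infused through the right internal jugular vein, used as a central venous line. Left ventricular dimensions measured by echocardiography.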

In experiment [8] the test system is Rattus norvegicus. The experiment is described as follows: Effect on hemodynamic parameters in Sprague-Dawley rat heart assessed as dPdT max at 64 ug/kg/min (reference value: 4162 mmHg/s). The format is functional.
Experiment [9] deals with Rattus norvegicus. The experiment is described as follows: Positive inotropic activity in Sprague-Dawley rat heart assessed as left ventricular internal diameter end diastole at 4 ug/kg/min for 3 mins by echocardiographic analysis (reference value: 5.66 to 7.80 mm). The format is functional. In outline: as §1
The test system of experiment [10] is Rattus norvegicus. The experiment is described as follows: Effect on hemodynamic parameters in Sprague-Dawley rat heart assessed as end-diastolic pressure at 128 ug/kg/min (reference value: 9.64 mmHg). The format is functional.
Experiment [11] has as its system Rattus norvegicus. The experiment is described as follows: Effect on hemodynamic parameters in Sprague-Dawley rat heart assessed as dPdT min at 128 ug/kg/min (reference value: -4611 mmHg/s). The format is functional.
For experiment [12], the system named is Rattus norvegicus. The experiment is described as follows: Effect on hemodynamic parameters in Sprague-Dawley rat heart assessed as end-diastolic pressure at 64 ug/kg/min (reference value: 9.64 mmHg). The format is functional.
For experiment [13], the system named is Rattus norvegicus. The experiment is described as follows: Effect on hemodynamic parameters in Sprague-Dawley rat heart assessed as end-systolic pressure at 16 ug/kg/min (reference value: 87.48 to 97.85 mmHg). The format is functional.
The subject of experiment [14] is Rattus norvegicus. The experiment is described as follows: Effect on hemodynamic parameters in Sprague-Dawley rat heart assessed as dPdT max at 128 ug/kg/min (reference value: 4162 mmHg/s). The format is functional.
Experiment [15] relates to Rattus norvegicus. The experiment is described as follows: Effect on hemodynamic parameters in Sprague-Dawley rat heart assessed as end-systolic pressure at 64 ug/kg/min (reference value: 87.48 mmHg). The format is functional.
The subject of experiment [16] is Rattus norvegicus. The experiment is described as follows: Positive inotropic activity in Sprague-Dawley rat heart assessed as left ventricular posterior wall thickness end systole at 8 ug/kg/min for 3 mins by echocardiographic analysis (reference value: 2.07 to 2.46 mm). The format is functional. The gist of the method: as §1
Experiment [17] concerns Rattus norvegicus. The experiment is described as follows: Effect on hemodynamic parameters in Sprague-Dawley rat heart assessed as dPdT min at 64 ug/kg/min (reference value: -4611 mmHg/s). The format is functional.
Experiment [18] deals with Rattus norvegicus. The experiment is described as follows: Effect on hemodynamic parameters in Sprague-Dawley rat heart assessed as dPdT max at 32 ug/kg/min (reference value: 4162 mmHg/s). The format is functional.
In experiment [19] the test system is Rattus norvegicus. The experiment is described as follows: Positive inotropic activity in Sprague-Dawley rat heart assessed as ejection fraction at 8 ug/kg/min for 3 mins by echocardiographic analysis (reference value: 67.16 to 85.81%). The format is functional. In outline:
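Seven-week-old male Sprague-Dawley rats under 1.5 % isoflurane via nosecone. Drug given through a right internal jugular vein central line. Left ventricular fractional shortening and ejection fraction measured by echocardiography with and without sample, expressed as % increase.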

Experiment [20] has as its system Rattus norvegicus. The experiment is described as follows: Effect on hemodynamic parameters in Sprague-Dawley rat heart assessed as dPdT min at 32 ug/kg/min (reference value: -4611 mmHg/s). The format is functional.
For experiment [21], the system named is Rattus norvegicus. The experiment is described as follows: Effect on hemodynamic parameters in Sprague-Dawley rat heart assessed as end-systolic pressure at 32 ug/kg/min (reference value: 87.48 mmHg). The format is functional.
In experiment [22] the test system is Rattus norvegicus. The experiment is described as follows: Effect on hemodynamic parameters in Sprague-Dawley rat heart assessed as dPdT max at 4 ug/kg/min (reference value: 4985 to 5214 mmHg/s). The format is functional.
For experiment [23], the system named is Rattus norvegicus. The experiment is described as follows: Effect on hemodynamic parameters in Sprague-Dawley rat heart assessed as end-diastolic pressure at 4 ug/kg/min (reference value: 7.68 to 9.83 mmHg). The format is functional.
Experiment [24] concerns Rattus norvegicus. The experiment is described as follows: Effect on hemodynamic parameters in Sprague-Dawley rat heart assessed as dPdT max at 2 ug/kg/min (reference value: 5214 mmHg/s). The format is functional.
Experiment [25] concerns Rattus norvegicus. The experiment is described as follows: Effect on hemodynamic parameters in Sprague-Dawley rat heart assessed as dPdT min at 2 ug/kg/min (reference value: -5462 mmHg/s). The format is functional.
Experiment [26] deals with Rattus norvegicus. The experiment is described as follows: Effect on hemodynamic parameters in Sprague-Dawley rat heart assessed as end-systolic pressure at 4 ug/kg/min (reference value: 94.65 to 97.85 mmHg). The format is functional.
The subject of experiment [27] is Rattus norvegicus. The experiment is described as follows: Effect on hemodynamic parameters in Sprague-Dawley rat heart assessed as end-systolic pressure at 2 ug/kg/min (reference value: 97.85 mmHg). The format is functional.
Experiment [28] relates to Rattus norvegicus. The experiment is described as follows: Effect on hemodynamic parameters in Sprague-Dawley rat heart assessed as dPdT min at 4 ug/kg/min (reference value: -5462 to -4898 mmHg/s). The format is functional.
The subject of experiment [29] is Rattus norvegicus. The experiment is described as follows: Effect on hemodynamic parameters in Sprague-Dawley rat heart assessed as end-diastolic pressure at 2 ug/kg/min (reference value: 7.68 mmHg). The format is functional.
Experiment [30] relates to Rattus norvegicus. The experiment is described as follows: Effect on hemodynamic parameters in Sprague-Dawley rat heart assessed as heart rate at 4 ug/kg/min (reference value: 260 to 322 bpm). The format is functional.
For experiment [31], the system named is Rattus norvegicus. The experiment is described as follows: Effect on hemodynamic parameters in Sprague-Dawley rat heart assessed as heart rate at 2 ug/kg/min (reference value: 322 bpm). The format is functional.

As for `O=C(NCCCc1ccccc1)NCc1ccccc1`, the Activity in the experiment with Rattus norvegicus [1] was 113.24 mmHg; in the experiment with Rattus norvegicus [2] it was 12.26 mmHg; in the experiment listed under Oryctolagus cuniculus, 1.4%; with Rattus norvegicus [3], 268 bpm; in the experiment with Rattus norvegicus [4], -5583 mmHg/s; with Rattus norvegicus [5] it was 284 bpm. The Activity was 277 bpm in the experiment on Rattus norvegicus [6]; 1.62 mm in the experiment on Rattus norvegicus [7]; 5382 mmHg/s in the experiment with Rattus norvegicus [8]; 5.57 mm in the experiment with Rattus norvegicus [9]; 24.12 mmHg with Rattus norvegicus [10]; -6346 mmHg/s with Rattus norvegicus [11]. Besides, the Activity in the experiment with Rattus norvegicus [12] was 16.85 mmHg; in the experiment with Rattus norvegicus [13] it was 94.26 mmHg; with Rattus norvegicus [14], 6146 mmHg/s; in the experiment with Rattus norvegicus [15] it was 108.41 mmHg; with Rattus norvegicus [16], 2.68 mm; in the experiment on Rattus norvegicus [17], -6138 mmHg/s. In addition, the Activity in the experiment with Rattus norvegicus [18] is 4744 mmHg/s; in the experiment on Rattus norvegicus [19] it was 96.1%; in the experiment on Rattus norvegicus [20] it was -5375 mmHg/s; in the experiment on Rattus norvegicus [21] it was 95.74 mmHg.

Turning to `COC(=O)N1CCN(Cc2cccc(NC(=O)Nc3ccc(C)nc3)c2F)CC1` [OMECAMTIV MECARBIL], the Activity in the experiment on Rattus norvegicus [22] was 6645 mmHg/s; in the experiment listed under Oryctolagus cuniculus, 2.8%; in the experiment on Rattus norvegicus [4] it was -5547 mmHg/s; in the experiment on Rattus norvegicus [23] it was 7 mmHg; in the experiment on Rattus norvegicus [24] it was 6320 mmHg/s; in the experiment with Rattus norvegicus [25], -6628 mmHg/s. For the same compound, the Activity is recorded as 1.36 mm in the experiment on Rattus norvegicus [7]; 108.85 mmHg with Rattus norvegicus [26]; 6.41 mm in the experiment on Rattus norvegicus [9]; 109.76 mmHg in the experiment on Rattus norvegicus [27]; -6516 mmHg/s in the experiment on Rattus norvegicus [28]; 108.91 mmHg in the experiment on Rattus norvegicus [13]. Further, the Activity in the experiment on Rattus norvegicus [29] is 7.65 mmHg; with Rattus norvegicus [16], 2.68 mm; with Rattus norvegicus [30], 326 bpm; in the experiment on Rattus norvegicus [19], 89.52%; with Rattus norvegicus [31], 322 bpm.
